# Laboratory results reported in PMC10395482 (Heliyon, 2023).
# Tests used:
# [1] = tested on: MHCC97L xenograft; assay: MHCC97L subcutaneous xenograft; type: in vivo, BALB/c nude mice; conditions: 14 days
# Procedure, shortened: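 Five-week-old male BALB/c nude mice received MHCC97L cells subcutaneously in the axilla (1 × 10^7 cells in 0.1 mL saline). At 50 mm3 they were randomized to groups and given the test compound in saline by tail vein (10, 20, 30 mg/kg; 0.1 mL/20 g). Tumor volume, calculated as (short diameter)2 × long diameter/2, and body weight were recorded every 2 days. Mice were sacrificed after 14 days; one-way ANOVA with Dunnett's test was used.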
# [2] = tested on: chick embryo chorioallantoic membrane; assay: Chick chorioallantoic membrane; type: in vivo; conditions: VEGF 0.5 μg, 48 h; n = 5
# Procedure, shortened: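 Fertilized eggs were held at 37 °C and 60% humidity for 5 days and turned 180° every 24 h. On day 6 the shell was opened along the air chamber and sterile rubber rings were placed at the aorta. Test compound in saline (0, 10, 50, 250 μM; 50 μL) was added inside the ring, and eggs were sealed for 48 h. Vascular density was calculated as vessel area/view area from stereomicroscope images.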
Compound,"Tumor Inhibition Rate ([1]; PTK787 50 mg/kg, n = 5)","Tumor Weight ([1]; PTK787 50 mg/kg, mean ± SD, n = 5, *** p < 0.001 vs saline)","tumor growth, volume and weight (in words) ([1]; SAIF 10, 20, 30 mg/kg or PTK787 50 mg/kg, vs control)","angiogenesis in CAM, VEGF alone [2]"
Clc1ccc(Nc2nnc(Cc3ccncc3)c3ccccc23)cc1 [PTK787],88.78%,0.146 ± 0.049 *** g,decreased MHCC97L transplanted tumor growth and significantly reduced mean tumor volume,
VEGF,,,,significantly increased neoangiogenesis
